Measurements as given in PubChem BioAssay.
Results filed as inconclusive are left out.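 The calls were made as follows, unless noted: active = RAM network inhibition above 8.4% in each of two replicates, 3 SD over the compound average; inconclusive = above 8.4% inhibition in only one replicate; inactive = 8.4% inhibition or less in each replicate.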

Experiments:
[1] = OD615 S. cerevisiae growth inhibition, permissive medium, pilot counter-assay, permissive growth control for S. cerevisiae lifespan shortening project (AID 705;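 active = growth inhibition above 25% in both replicates, a cutoff set 3 SD above the mean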); conditions: OD615, 24 h, at 10 µM, hits give high values
Procedure, shortened: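 Material: engineered DeaD yeast; Compound: one dose 10 µM, DMSO 0.25% final; Detection: absorbance (optical density) at 615 nm; Buffer or medium: permissive raffinose/galactose medium; Timing: 24 h exposure, 30 °C.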

[2] = Restrictive medium S. cerevisiae growth inhibition, OD615, pilot screen of yeast lifespan reduction project, restrictive growth control (AID 706;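 active = growth inhibition above a set limit, 3 SD over mean compound inhibition, in both replicates, cut at about 43% in these data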;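 also: modified DeaD lifespan yeast strain shifted to restrictive glucose medium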); conditions: OD615, 48 h, at 10 µM, hits give high values
Procedure, shortened: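 Buffer or medium: restrictive glucose medium (CSMM-D); test system: modified S. cerevisiae; doses: single dose of 10 µM compound final, 0.25% DMSO; schedule: 48 h compound exposure at 30 °C; detection: absorbance (optical density) measured at 615 nm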

[3] = viability gain of MRP-1-high H69AR cells under doxorubicin, pilot screen, MRP-1 activator project, CellTiter-Glo, duplicate (AID 807;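 active = viability increase at or above a cutoff of the median across tested compounds plus 3 SD, cut at about 8.5% in these data, passing the limit was not always enough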;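 also: compound pretreatment 18-22 h then 72 h combined with doxorubicin; 0% = doxorubicin alone and 100% = vehicle without doxorubicin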); conditions: H69AR viability with doxorubicin, CellTiter-Glo luminescence; at 10 µM; hits give high values
[4] = growth suppression of beta-catenin knockout HCT116, pilot screen, human colon tumor cells (AID 823;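 active = cell viability at or below a set limit in both duplicate runs, the limit being the all-compound median minus 4 SD, cut at about 23% in these data, passing the limit was not always enough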;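 also: 0% = wells killed by 20 µM Hyamine and 100% = untreated DMSO cell wells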); conditions: CellTiter-Glo, 60 h, at 10 µM, hits give low values
[5] = growth suppression of PTEN-deleted HCT116, pilot screen, cell-based, HCT116 clonal line, CellTiter-Glo (AID 824;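 active = viability at or below 27.92% in each of two runs, the all-compound median minus 4 SD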;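 also: 0% = 20 µM Hyamine control and 100% = vehicle cell control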); conditions: 60 h, at 10 µM, hits give low values
[6] = inhibitors of the yeast RAM network, pilot screen, dse1pr::URA3 reporter, 5-FOA selection (AID 869;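 active = inhibition over a set limit, the all-compound mean plus 3 SD, in both replicate runs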;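 also: 0% = DMSO wells with no growth and 100% = 10 µM 1-NA-PP1 with full growth; RAM network block rescues cells from 5-FOA so hits raise OD615 growth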); conditions: S. cerevisiae dse1pr::URA3 5-FOA growth, OD615, 2 d; at 10 µM; hits give high values; strain carries analog-sensitive mutant Cbk1 kinase
[7] = RAM signaling pathway blockade in yeast – S. cerevisiae, Pdr1DBD-CYC8 efflux-inhibited sensitized strain, primary screen (AID 1298);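 also: 0% = DMSO untreated cells without growth and 100% = 10 µM 1-NA-PP1 full growth; higher means more yeast growth rescued from 5-FOA killing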; conditions: S. cerevisiae cbk1-as DSE1-URA3 strain, 5-FOA growth OD615, 2 d; at 50 µM; hits give high values

CC(=O)c1ccc(OCC(O)CN2CCN(Cc3ccccc3)CC2)cc1 (stereo unspecified)
inactive: growth inhibition [1] -6.49% | growth inhibition [2] 4.36% | viability increase [3] -1.36% | viability [4] 101% | viability [5] 92.1% | inhibition [6] -0.305% | RAM network inhibition [7] 0.94%

COCCNC(=O)Cn1cnc2c1c(=O)n(C)c(=O)n2C
inactive: growth inhibition [1] -16.3% | growth inhibition [2] -12.6% | viability increase [3] -0.95% | viability [4] 97.6% | viability [5] 98.3% | inhibition [6] 1.23% | RAM network inhibition [7] 3.4%

Cc1cccc(N2CCN(C(c3cccs3)c3nnnn3C(C)(C)C)CC2)c1C (stereo unspecified)
inactive: growth inhibition [1] -10.2% | growth inhibition [2] -9.96% | viability increase [3] -0.98% | viability [4] 55.5% | viability [5] 56.7% | inhibition [6] 0.97% | RAM network inhibition [7] 5.15%

c1ccc(OCCOCCSc2ncccn2)cc1
inactive: growth inhibition [1] 1.54% | growth inhibition [2] -1.09% | viability increase [3] 2.36% | viability [4] 101% | viability [5] 98.4% | inhibition [6] 0.395% | RAM network inhibition [7] 3.21%

CCC(=O)Nc1nnc(-c2ccco2)o1
inactive: growth inhibition [1] -3.92% | growth inhibition [2] -4.75% | viability increase [3] -0.45% | viability [4] 93.8% | viability [5] 102% | inhibition [6] 0.105% | RAM network inhibition [7] 4.9%

COc1ccc(C(=O)Nc2cc3c(cc2C#N)OCO3)cc1S(=O)(=O)N1CCN(C)CC1
inactive: growth inhibition [1] -18.3% | growth inhibition [2] -21.2% | viability increase [3] 1.53% | viability [4] 100% | viability [5] 101% | inhibition [6] 0.975% | RAM network inhibition [7] 5.27%

COc1ccc(C2OC(=O)CC2C(=O)N2CCN(c3cc(Cl)ccc3C)CC2)cc1OC (stereo unspecified)
inactive: growth inhibition [1] -0.42% | growth inhibition [2] 4.67% | viability increase [3] -2.26% | viability [4] 96.8% | viability [5] 95.5% | inhibition [6] 0.44% | RAM network inhibition [7] 2.7%

CN(C)C(=O)c1nnc(Cc2ccc(Cl)cc2)o1
inactive: growth inhibition [1] -8.24% | growth inhibition [2] 7.88% | viability increase [3] 2.17% | viability [4] 98.5% | viability [5] 108% | inhibition [6] 0.31% | RAM network inhibition [7] 7.05%

CCCCNC(=O)c1cc(-c2ccc(OC)c(OC)c2)on1
inactive: growth inhibition [1] 0.455% | growth inhibition [2] 5.25% | viability increase [3] 2.07% | viability [4] 104% | viability [5] 96.9% | inhibition [6] -0.37% | RAM network inhibition [7] -0.26%

Cc1cc(NC(=O)CSCc2nc(-c3cccc(Cl)c3)oc2C)no1
inactive: growth inhibition [1] -12.6% | growth inhibition [2] -5.47% | viability increase [3] 1.25% | viability [4] 94.3% | viability [5] 95.5% | inhibition [6] 1.98% | RAM network inhibition [7] 11.2%

O=C(CSc1nnc(-c2cccs2)o1)N1CCCCC1
inactive: growth inhibition [1] -2.25% | growth inhibition [2] 11.9% | viability increase [3] 2.11% | viability [4] 104% | viability [5] 115% | inhibition [6] 1.31% | RAM network inhibition [7] 1.38%

O=C(Nc1cccnc1)c1cc(-c2ccc(Br)cc2)on1
inactive: growth inhibition [1] -9.68% | growth inhibition [2] -9.79% | viability increase [3] 0.92% | viability [4] 100% | viability [5] 95.9% | inhibition [6] 0.76% | RAM network inhibition [7] 6.96%

Cc1cnc(N)c2c(=O)oc3ccccc3c12
inactive: growth inhibition [1] -0.41% | growth inhibition [2] 24.5% | viability increase [3] -4.45% | viability [4] 103% | viability [5] 92.8% | inhibition [6] 1.61% | RAM network inhibition [7] 1.88%

Cn1c2ccccc2c2c(C(=O)O)cn(C3CCCC3)c(=O)c21
inactive: growth inhibition [1] 3.4% | growth inhibition [2] 1.83% | viability increase [3] -3.21% | viability [4] 91.4% | viability [5] 91.7% | inhibition [6] 1.46% | RAM network inhibition [7] 4.9%

Cc1cc(=O)oc(C)c1C(=O)N1CCc2c([nH]c3ccccc23)C1C(C)C (stereo unspecified)
inactive: growth inhibition [1] 3.99% | growth inhibition [2] 3.98% | viability increase [3] -5% | viability [4] 94.9% | viability [5] 89.4% | inhibition [6] 1.1% | RAM network inhibition [7] 4.47%

Cc1ccc(-n2ncc3c(=O)[nH]c(SCC(=O)N4CCCCC4)nc32)cc1
inactive: growth inhibition [1] -4.04% | growth inhibition [2] 2.2% | viability increase [3] -4.87% | viability [4] 94.6% | viability [5] 92.1% | inhibition [6] 1.27% | RAM network inhibition [7] 0.05%

COc1ccc(C2C(C(=O)c3ccco3)=C(O)C(=O)N2CCc2ccccc2)cc1OC (stereo unspecified)
inactive: growth inhibition [1] -12.1% | growth inhibition [2] 7.54% | viability increase [3] -1.95% | viability [4] 101% | viability [5] 92.5% | inhibition [6] 5.36% | RAM network inhibition [7] 4.36%

O=C(Cn1cnc2c(cnn2-c2ccccc2)c1=O)NC1CCCC1
inactive: growth inhibition [1] 3.55% | growth inhibition [2] -3.13% | viability increase [3] 1.03% | viability [4] 99.2% | viability [5] 95.8% | inhibition [6] 1.77% | RAM network inhibition [7] 2.38%
